Tested on: U2OS
Assay: Multiplex assay against U2OS
Type: toxicity, cell-based
Details: human
How it was run: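 Compound was added to live cells that had been stained at seeding with Hoechst33342, BioTracker Green Microtubule Cytoskeleton Dye, MitoTracker Red and Annexin V Alexa Fluor 680, and imaging followed on a CQ1 microscope at 37°C and 5% CO2. CellPathfinder machine-learning gating divided cells into Hoechst high-intensity objects or normal cells, normal cells into healthy, pyknosed or fragmented nuclei, and pyknosed cells into mitotic or apoptotic. Tubulin, mitochondrial-mass and membrane-permeability phenotypes are per cents of healthy-nucleus cells.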

[1] = 12 h, 1 µM, compound concentration 1 uM, replicate 1
[2] = 12 h, 1 µM, compound concentration 1 uM, replicate 2
[3] = 12 h, 10 µM, compound concentration 10 uM, replicate 1
[4] = 12 h, 10 µM, compound concentration 10 uM, replicate 2
[5] = 24 h, 1 µM, compound concentration 1 uM, replicate 1
[6] = 24 h, 1 µM, compound concentration 1 uM, replicate 2
[7] = 24 h, 10 µM, compound concentration 10 uM, replicate 1
[8] = 24 h, 10 µM, compound concentration 10 uM, replicate 2
[9] = 48 h, 1 µM, compound concentration 1 uM, replicate 1
[10] = 48 h, 1 µM, compound concentration 1 uM, replicate 2
[11] = 48 h, 10 µM, compound concentration 10 uM, replicate 1
[12] = 48 h, 10 µM, compound concentration 10 uM, replicate 2

Cc1ccccc1C(=O)Nc1ccc(C(=O)N2CCCC(N(C)C)c3ccccc32)cc1.Cl (centres undefined)
Population Apoptotic (%) [1]: 91% | Population Fragmented Nuclei (%) [1]: 20% | Population Healthy Nuclei (%) [1]: 70% | Population Hoechst High Intensity Objects (%) [1]: 1% | Population Membrane Permeable-Phenotype (%) [1]: 5% | Population Mitochondria Different-Phenotype (%) [1]: 3% | Population Mitotic Cells (%) [1]: 8% | Population Normal (%) [1]: 98% | Population Pyknosed Nuclei (%) [1]: 8% | Population Tubulin-Different-Phenotype (%) [1]: 4% | Total Cell Count [1]: 282 | Population Apoptotic (%) [2]: 77% | Population Fragmented Nuclei (%) [2]: 14% | Population Healthy Nuclei (%) [2]: 79% | Population Membrane Permeable-Phenotype (%) [2]: 4% | Population Mitochondria Different-Phenotype (%) [2]: 5% | Population Mitotic Cells (%) [2]: 22% | Population Pyknosed Nuclei (%) [2]: 5% | Population Tubulin-Different-Phenotype (%) [2]: 1% | Total Cell Count [2]: 157 | Population Apoptotic (%) [3]: 59% | Population Fragmented Nuclei (%) [3]: 18% | Population Healthy Nuclei (%) [3]: 55% | Population Hoechst High Intensity Objects (%) [3]: 4% | Population Membrane Permeable-Phenotype (%) [3]: 14% | Population Mitochondria Different-Phenotype (%) [3]: 11% | Population Mitotic Cells (%) [3]: 40% | Population Normal (%) [3]: 95% | Population Pyknosed Nuclei (%) [3]: 25% | Population Tubulin-Different-Phenotype (%) [3]: 8% | Total Cell Count [3]: 213 | Population Apoptotic (%) [4]: 56% | Population Healthy Nuclei (%) [4]: 62% | Population Hoechst High Intensity Objects (%) [4]: 1% | Population Membrane Permeable-Phenotype (%) [4]: 15% | Population Mitochondria Different-Phenotype (%) [4]: 25% | Population Mitotic Cells (%) [4]: 43% | Population Normal (%) [4]: 98% | Population Pyknosed Nuclei (%) [4]: 19% | Population Tubulin-Different-Phenotype (%) [4]: 15% | Total Cell Count [4]: 83 | Population Apoptotic (%) [5]: 88% | Population Fragmented Nuclei (%) [5]: 18% | Population Healthy Nuclei (%) [5]: 70% | Population Hoechst High Intensity Objects (%) [5]: 0% | Population Membrane Permeable-Phenotype (%) [5]: 6% | Population Mitochondria Different-Phenotype (%) [5]: 3% | Population Mitotic Cells (%) [5]: 11% | Population Normal (%) [5]: 99% | Population Pyknosed Nuclei (%) [5]: 10% | Population Tubulin-Different-Phenotype (%) [5]: 4% | Total Cell Count [5]: 333 | Population Apoptotic (%) [6]: 66% | Population Fragmented Nuclei (%) [6]: 13% | Population Healthy Nuclei (%) [6]: 77% | Population Hoechst High Intensity Objects (%) [6]: 1% | Population Membrane Permeable-Phenotype (%) [6]: 5% | Population Mitochondria Different-Phenotype (%) [6]: 4% | Population Mitotic Cells (%) [6]: 33% | Population Normal (%) [6]: 98% | Population Pyknosed Nuclei (%) [6]: 9% | Population Tubulin-Different-Phenotype (%) [6]: 3% | Total Cell Count [6]: 192 | Population Apoptotic (%) [7]: 71% | Population Fragmented Nuclei (%) [7]: 16% | Population Healthy Nuclei (%) [7]: 51% | Population Hoechst High Intensity Objects (%) [7]: 4% | Population Membrane Permeable-Phenotype (%) [7]: 16% | Population Mitochondria Different-Phenotype (%) [7]: 14% | Population Mitotic Cells (%) [7]: 28% | Population Normal (%) [7]: 95% | Population Pyknosed Nuclei (%) [7]: 31% | Population Tubulin-Different-Phenotype (%) [7]: 6% | Total Cell Count [7]: 211 | Population Apoptotic (%) [8]: 46% | Population Fragmented Nuclei (%) [8]: 27% | Population Healthy Nuclei (%) [8]: 53% | Population Hoechst High Intensity Objects (%) [8]: 5% | Population Membrane Permeable-Phenotype (%) [8]: 18% | Population Mitochondria Different-Phenotype (%) [8]: 18% | Population Mitotic Cells (%) [8]: 53% | Population Normal (%) [8]: 94% | Population Pyknosed Nuclei (%) [8]: 18% | Population Tubulin-Different-Phenotype (%) [8]: 18% | Total Cell Count [8]: 73 | Population Apoptotic (%) [9]: 85% | Population Fragmented Nuclei (%) [9]: 14% | Population Healthy Nuclei (%) [9]: 71% | Population Hoechst High Intensity Objects (%) [9]: 1% | Population Membrane Permeable-Phenotype (%) [9]: 5% | Population Mitochondria Different-Phenotype (%) [9]: 3% | Population Mitotic Cells (%) [9]: 14% | Population Normal (%) [9]: 98% | Population Pyknosed Nuclei (%) [9]: 13% | Population Tubulin-Different-Phenotype (%) [9]: 3% | Total Cell Count [9]: 414 | Population Apoptotic (%) [10]: 83% | Population Fragmented Nuclei (%) [10]: 15% | Population Healthy Nuclei (%) [10]: 72% | Population Membrane Permeable-Phenotype (%) [10]: 7% | Population Mitochondria Different-Phenotype (%) [10]: 5% | Population Mitotic Cells (%) [10]: 16% | Population Pyknosed Nuclei (%) [10]: 12% | Population Tubulin-Different-Phenotype (%) [10]: 4% | Total Cell Count [10]: 248 | Population Apoptotic (%) [11]: 71% | Population Fragmented Nuclei (%) [11]: 28% | Population Healthy Nuclei (%) [11]: 43% | Population Hoechst High Intensity Objects (%) [11]: 8% | Population Membrane Permeable-Phenotype (%) [11]: 17% | Population Mitochondria Different-Phenotype (%) [11]: 8% | Population Mitotic Cells (%) [11]: 28% | Population Normal (%) [11]: 91% | Population Pyknosed Nuclei (%) [11]: 28% | Population Tubulin-Different-Phenotype (%) [11]: 7% | Total Cell Count [11]: 206 | Population Apoptotic (%) [12]: 84% | Population Healthy Nuclei (%) [12]: 42% | Population Membrane Permeable-Phenotype (%) [12]: 11% | Population Mitochondria Different-Phenotype (%) [12]: 30% | Population Mitotic Cells (%) [12]: 16% | Population Pyknosed Nuclei (%) [12]: 29% | Population Tubulin-Different-Phenotype (%) [12]: 13% | Total Cell Count [12]: 93

Source: ChEMBL document CHEMBL5058577, “EUbOPEN Chemogenomics Library 2 (Multiplex)” (2022)
